Measured values pooled from the literature.
Each line is one published result; the experiments were not run side by side.
Effect on: cell growth or viability

With `COc1ccc(S(=O)(=O)Nc2cc(OC)c(NC(=O)CCl)cc2OC)cc1` the IC50 was 2.4 µM (HeLa; XTT; 72 h).
`Cc1nc2ccc(Cl)cn2c1C(=O)N1CCN(Cc2cn(-c3cccc(Cl)c3)nn2)CC1` has a CC50 of over 100 µM (HeLa; resazurin).
With `C=CC1=C(C)c2cc3[nH]c(cc4nc(cc5[nH]c(cc1n2)c(C)c5CCC(=O)O)C(CCC(=O)O)=C4C)c(C)c3C=C` the IC50 was over 100 µM (RPE-1; resazurin; 4 h, dark).
`CCOP(=O)(OCC)[C@@H]1C[C@@H](n2cc(-c3ccccn3)nn2)ON1C` (racemic) gave a CC50 of over 250 µM (HeLa; 72 h).
`COc1cc(N)c(NS(=O)(=O)c2ccc(N(C)C)cc2)cc1OC` gave an IC50 of over 100 µM (HeLa; XTT; 72 h).
The CC50 of `COc1ccc(-n2cc(CN3CCN(C(=O)c4c(C)nc5cc(C)ccn45)CC3)nn2)c([N+](=O)[O-])c1` is reported as over 100 µM (HeLa; resazurin).
The IC50 of `COc1ccc(NS(=O)(=O)c2ccc(N(C)C=O)cc2)cn1` is reported as over 100 µM (HeLa; XTT; 72 h).
For `COc1ccc(-n2cc(CN3CCN(C(=O)c4c(C)nc5ccc(Cl)cn45)CC3)nn2)c([N+](=O)[O-])c1`, the CC50 was over 100 µM (HeLa; resazurin).
With `Nc1nc2c(ncn2COCCO)c(=O)[nH]1` the CC50 was over 440 µM (HEL; 72 h).
For `CCOP(=O)(OCC)[C@@H]1C[C@H](n2cc(C(=O)OC)nn2)ON1C` (relative stereo), the CC50 was over 100 µM (HEL; 72 h).
With `Cc1nc2ccc(Cl)cn2c1C(=O)N1CCN(Cc2cn(-c3ccccc3)nn2)CC1` the CC50 was over 100 µM (HeLa; resazurin).
For `COC(=O)c1cc(N)cc(NS(=O)(=O)c2ccc(OC)cc2)c1`, the IC50 was 20 µM (HeLa; XTT; 72 h).
With `CCOP(=O)(OCC)[C@@H]1C[C@@H](n2cc(-c3nccn3C)nn2)ON1C` the CC50 was over 100 µM (HEL; 72 h).
